In ChEMBL document CHEMBL1250445, “Fluorogenic probes for monitoring peptide binding to class II MHC proteins in living cells” (Nat Chem Biol, 2007) one finds IC50, Activity and Time data, which are given here for six compounds.

Calls of active or inactive are those of the source. The rule behind the calls is not given here. *1 amine or outer side, *2 acyl side, *3 side chain or, on linkers, in order; H or OH if unused. Where a SMILES comes first, the peptide text is derived from it. [ ]: non-standard residue; d: D form. The star is where a group is joined. X1 = CN(C)c1ccc2c(c1)C(=O)N(C[C@H](N[*:1])C(=O)[*:2])C2=O; X2 = CN(C)c1ccc2cc(C(=O)O)c(C(=O)*)cc2c1; X3 = CN(C)c1ccc(CC(=O)*)c(C(=O)O)c1; Dap = NC[C@H](N)C(=O)O

Common to all, as to format: cell-based
Experiment [1] deals with T1, HLA class II histocompatibility antigen, DRB1-15 beta chain (Homo sapiens, UniProt P01903+P01911, A100R/D57E/F55L/F60I/F76Y/I96L/L162R/M171V/P40L/Q125E/R42F/V115G/Y59C). The experiment in a line: Displacement of biotin-HA from recombinant soluble HLA-DR1 expressed in […] by ELISA.
Experiment [2] deals with HLA class II histocompatibility antigen, DRB1-15 beta chain (Homo sapiens) (UniProt P01911). The experiment in a line: Activation of HLA-DR1 positive B cells assessed as IL2 secretion. In a few lines: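 HLA-DR1-positive B cells were pulsed with peptide and used as antigen-presenting cells for the HLA-DR1-restricted, HA-specific HA1.7 T cell hybridoma. Activation was read as IL-2 secretion in a thymidine incorporation bioassay, in c.p.m. Triplicate measurements, with SD shown.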

Experiment [3] shares this target. Put plainly: Binding affinity to recombinant soluble HLA-DR1 expressed in […] assessed as fluorescence lifetime by fluorescence lifetime imaging microscopy.
Experiment [4] shares this target. The experiment in a line: Binding affinity to recombinant soluble HLA-DR1 expressed in […] assessed as relative fluorescence intensity by fluorescence spectral assay.
The target in experiment [5] is T1, HLA class II histocompatibility antigen, DRB1-15 beta chain. Put plainly: Displacement of biotin-HA from recombinant soluble HLA-DR1 expressed in human T2 cells at acidic pH by ELISA.
For experiment [6], the target named is HLA class II histocompatibility antigen, DRB1-15 beta chain (Homo sapiens) (UniProt P01911). The experiment in a line: Binding affinity to recombinant soluble HLA-DR1 expressed in human T2 cells assessed as increase in fluorescence lifetime at 1 uM by fluorescence lifetime imaging microscopy.

As to `CN(C)c1ccc2c(c1)C(=O)N(C[C@H](NC(=O)OCC1c3ccccc3-c3ccccc31)C(=O)O)C2=O`, in experiment [1], the IC50 is over 1000 nM.

`CC(C)C[C@H](NC(=O)[C@H](CCCCN)NC(=O)[C@H](CC(C)C)NC(=O)[C@@H](NC(=O)[C@H](CC(N)=O)NC(=O)[C@H](CCC(N)=O)NC(=O)[C@H](CCCCN)NC(=O)[C@@H](NC(=O)[C@H](Cc1ccc(O)cc1)NC(=O)[C@H](CCCCN)NC(=O)[C@@H]1CCCN1C(=O)[C@@H](N)CN1C(=O)c2ccc(N(C)C)cc2C1=O)C(C)C)[C@@H](C)O)C(=O)N[C@@H](C)C(=O)N[C@H](C(=O)O)[C@@H](C)O`: the result in experiment [2] was Active. In addition, the Time in experiment [3] is 0.6 nanoseconds. Moreover, the Activity in experiment [4] came out at 578 cps/nM.

In the case of `CSCC[C@H](NC(=O)[C@H](CO)NC(=O)[C@H](CCCNC(=N)N)NC(=O)[C@H](CNC(=O)c1cc2cc(N(C)C)ccc2cc1C(=O)O)NC(C)=O)C(=O)N[C@@H](C)C(=O)N[C@@H](C)C(=O)N[C@@H](C)C(=O)N[C@@H](C)C(=O)N[C@@H](CC(C)C)C(=O)O` (Ac-[Dap](X2)RSMAAAAL-OH), the IC50 in experiment [5] was determined as 27 nM.

Consider `CSCC[C@H](NC(=O)[C@H](CO)NC(=O)[C@H](CCCN=C(N)N)NC(=O)[C@H](CNC(=O)Cc1ccc(N(C)C)cc1C(=O)O)NC(C)=O)C(=O)N[C@@H](C)C(=O)N[C@@H](C)C(=O)N[C@@H](C)C(=O)N[C@@H](C)C(=O)N[C@@H](CC(C)C)C(=O)O` (Ac-[Dap](X3)RSMAAAAL-OH), for which, in experiment [5], the IC50 is 28 nM.

With `C[C@@H](O)[C@H](NC(=O)[C@H](CCC(=O)O)NC(=O)[C@@H](N)CN1C(=O)c2ccc(N(C)C)cc2C1=O)C(=O)N[C@@H](CC(=O)O)C(=O)N[C@@H](CCCCN)C(=O)N[C@@H](CC(=O)O)C(=O)N[C@@H](CCCCN)C(=O)N[C@@H](CO)C(=O)N[C@@H](CCCN=C(N)N)C(=O)O` (H-[X1]ETDKDKSR-OH), the IC50 in experiment [1] is over 10000 nM.

With `CSCC[C@H](NC(=O)[C@H](CO)NC(=O)[C@H](CCCNC(=N)N)NC(=O)[C@@H](N)CN1C(=O)c2ccc(N(C)C)cc2C1=O)C(=O)N[C@@H](C)C(=O)N[C@@H](C)C(=O)N[C@@H](C)C(=O)N[C@@H](C)C(=O)N[C@@H](CC(C)C)C(=O)O` (H-[X1]RSMAAAAL-OH), the IC50 in experiment [5] and in experiment [1] was 4 nM throughout. Moreover, the Time in experiment [3] is 0.82 nanoseconds. In experiment [4], the Activity was found to be 599 cps/nM. Moreover, the outcome in experiment [6] was Active.
